In assay [1] the target is T1, Sodium- and chloride-dependent glycine transporter 1 (Homo sapiens, UniProt P48067).
T1 sequence (P48067 whole entry): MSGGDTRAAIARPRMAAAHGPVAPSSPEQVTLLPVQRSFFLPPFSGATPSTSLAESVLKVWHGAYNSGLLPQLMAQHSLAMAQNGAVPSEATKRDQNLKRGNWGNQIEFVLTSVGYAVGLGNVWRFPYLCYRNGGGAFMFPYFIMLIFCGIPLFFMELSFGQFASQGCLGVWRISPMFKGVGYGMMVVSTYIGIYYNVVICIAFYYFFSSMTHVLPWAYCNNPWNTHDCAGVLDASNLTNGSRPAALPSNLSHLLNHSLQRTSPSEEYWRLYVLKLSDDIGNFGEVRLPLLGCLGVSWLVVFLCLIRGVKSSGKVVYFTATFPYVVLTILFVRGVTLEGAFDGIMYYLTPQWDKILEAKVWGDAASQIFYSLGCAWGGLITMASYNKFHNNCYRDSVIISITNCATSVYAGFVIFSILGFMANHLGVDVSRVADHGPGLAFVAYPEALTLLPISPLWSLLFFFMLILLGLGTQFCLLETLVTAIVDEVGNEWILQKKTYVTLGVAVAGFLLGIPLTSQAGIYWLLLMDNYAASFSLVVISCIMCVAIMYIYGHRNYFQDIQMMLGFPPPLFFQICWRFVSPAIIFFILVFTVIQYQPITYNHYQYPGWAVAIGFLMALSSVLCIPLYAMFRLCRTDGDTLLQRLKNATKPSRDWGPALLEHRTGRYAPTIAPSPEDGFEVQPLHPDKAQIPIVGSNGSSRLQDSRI
The assay can be described thus: Inhibition of [3H]glycine uptake at GlyT1.

In assay [2] the target is T2, Sodium- and chloride-dependent glycine transporter 2 (Homo sapiens, UniProt Q9Y345).
T2 sequence (Q9Y345 whole entry): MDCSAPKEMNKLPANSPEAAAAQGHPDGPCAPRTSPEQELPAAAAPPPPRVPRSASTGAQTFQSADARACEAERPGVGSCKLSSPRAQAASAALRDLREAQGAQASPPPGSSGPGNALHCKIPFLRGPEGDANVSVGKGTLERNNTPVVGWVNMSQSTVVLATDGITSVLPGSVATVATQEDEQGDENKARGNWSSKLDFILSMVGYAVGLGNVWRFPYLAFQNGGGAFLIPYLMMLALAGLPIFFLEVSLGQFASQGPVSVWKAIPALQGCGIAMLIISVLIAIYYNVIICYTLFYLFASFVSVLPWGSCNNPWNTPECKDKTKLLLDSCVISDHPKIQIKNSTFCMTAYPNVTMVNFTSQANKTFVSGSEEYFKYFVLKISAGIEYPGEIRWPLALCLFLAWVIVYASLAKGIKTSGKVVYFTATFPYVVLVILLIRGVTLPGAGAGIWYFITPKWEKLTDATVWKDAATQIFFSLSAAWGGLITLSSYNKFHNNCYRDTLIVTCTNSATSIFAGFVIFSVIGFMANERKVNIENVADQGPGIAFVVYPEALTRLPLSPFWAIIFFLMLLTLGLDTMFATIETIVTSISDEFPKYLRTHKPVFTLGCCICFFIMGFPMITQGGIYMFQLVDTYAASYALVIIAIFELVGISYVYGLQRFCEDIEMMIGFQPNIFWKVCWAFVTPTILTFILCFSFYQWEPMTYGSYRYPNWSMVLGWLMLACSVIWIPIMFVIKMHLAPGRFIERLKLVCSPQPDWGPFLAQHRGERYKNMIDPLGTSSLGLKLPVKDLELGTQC
The assay can be described thus: Inhibition of [3H]glycine uptake at GlyT2.

A further assay addresses Nociceptin receptor (Homo sapiens, UniProt P41146). The assay can be described thus: Displacement of [3H]NOP from human NOP receptor expressed in HEK293 cells. The assay is classed as cell-based. A digest of the protocol:
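Radioligand binding using membranes from HEK293 cells stably (permanently) transfected with human NOP receptor; displacement of [3H]-NOP measured.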
(In general: Loss of bound radioactivity is the signal in a displacement assay; it reports binding, not function.)

Sequence of Nociceptin receptor (P41146 whole entry): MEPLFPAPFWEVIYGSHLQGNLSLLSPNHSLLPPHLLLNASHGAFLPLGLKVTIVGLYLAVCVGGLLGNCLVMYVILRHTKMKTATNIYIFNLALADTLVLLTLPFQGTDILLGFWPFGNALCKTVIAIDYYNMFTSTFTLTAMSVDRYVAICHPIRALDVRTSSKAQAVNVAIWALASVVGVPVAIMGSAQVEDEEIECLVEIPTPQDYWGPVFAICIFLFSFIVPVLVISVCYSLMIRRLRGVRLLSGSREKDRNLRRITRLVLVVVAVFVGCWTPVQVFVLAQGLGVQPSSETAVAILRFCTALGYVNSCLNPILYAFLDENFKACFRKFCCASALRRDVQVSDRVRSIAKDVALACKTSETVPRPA

As to `O=C1NCC(c2ccc(Cl)c(Cl)c2)C12CCN(C1CCCCC1c1ccc(F)cc1)CC2` (single isomer, unassigned; diastereomer 2), the EC50 (in general, the concentration at which the effect is half-maximal) in assay [1] came to 2.19 µM.

In the case of `O=C1NC[C@@H](c2ccc(F)cc2)C12CCN([C@H]1CCCC[C@H]1c1ccc(F)cc1)CC2`, the EC50 in assay [1] was 1.06 µM; in assay [2], above 30 µM.

For the compound `O=C1NC[C@@H](c2ccccc2)C12CCN([C@@H]1CCCC[C@@H]1c1ccccc1)CC2`, in assay [1], the midpoint of the response, the EC50, lay at 2.83 µM.

For `O=C1NC[C@@H](c2ccc(F)cc2)C12CCN([C@@H]1CCCC[C@@H]1c1ccc(F)cc1)CC2`, the 50% effective concentration (EC50) in assay [1] was 0.043 µM; in assay [2], 16.7 µM. In addition, the IC50 (as a rule, the concentration at which inhibition is half-maximal) on Nociceptin receptor was above 10 µM.

Regarding `O=C1NCC(c2ccccc2)C12CCN(C1CCCCC1c1ccccc1)CC2` (stereo unspecified), the EC50 amounted to 0.232 µM in assay [1] and 25 µM in assay [2]. Besides, on Nociceptin receptor, the IC50 was above 10 µM.

In assay [1], `O=C1NCC(c2ccc(F)cc2)C12CCN(C1CCCCC1c1ccc(C(F)(F)F)cc1)CC2` (stereo in doubt) registered a half-maximal effective concentration (EC50) of 0.091 µM.

In the case of `O=C1NCC(c2ccccc2)C12CCN(C1CCCCC1c1ccc(F)cc1)CC2` (single isomer, unassigned; diastereomer 1), the EC50 in assay [1] came out at 0.167 µM.

With `COc1ccc(C2CNC(=O)C23CCN(C2CCCCC2c2ccc(F)cc2)CC3)cc1` (stereo unspecified), the EC50 in assay [1] stood at 0.113 µM.

In assay [1], `O=C1NC[C@H](c2ccccc2)C12CCN([C@@H]1CCCC[C@@H]1c1ccccc1)CC2` yielded an EC50 of 2.88 µM.

For `COc1ccc(C2CNC(=O)C23CCN(C2CCCCC2c2ccc(C)cc2)CC3)cc1` (single isomer, unassigned; diastereomer 2), the EC50 in assay [1] turned out to be 16.6 µM.

As to `O=C1NC[C@@H](c2ccccc2)C12CCN([C@H]1CCCC[C@H]1c1ccccc1)CC2`, the EC50 amounted to 0.246 µM in assay [1] and 39.6 µM in assay [2]. This compound registered an IC50 on Nociceptin receptor above 10 µM.

Regarding `O=C1NC[C@H](c2ccc(F)cc2)C12CCN([C@H]1CCCC[C@H]1c1ccc(F)cc1)CC2`, the results for the EC50 in assay [1] and in assay [2] were 1.3 µM and 8.36 µM, respectively.

For the compound `COc1ccc(C2CNC(=O)C23CCN(C2CCCCC2c2ccc(C)cc2)CC3)cc1` (single isomer, unassigned; diastereomer 1), the EC50 in assay [1] amounted to 1.13 µM.

On to `O=C1NC[C@H](c2ccccc2)C12CCN([C@H]1CCCC[C@H]1c1ccccc1)CC2`, for which, in assay [1], the EC50 is 0.061 µM. Further, the IC50 at Nociceptin receptor was above 10 µM.

`O=C1NCC(c2ccc(F)cc2)C12CCN(C1CCCCC1c1ccc(C(F)(F)F)cc1)CC2` (single isomer, unassigned; diastereomer 1) registered a concentration for a half-maximal effect (EC50) in assay [1] of 2.33 µM.

`O=C1NCC(c2ccc(F)cc2)C12CCN(C1CCCCC1c1ccc(C(F)(F)F)cc1)CC2` (single isomer, unassigned; diastereomer 2) displayed an EC50 in assay [1] of 0.953 µM.

Compound `O=C1NCC(c2ccc(F)cc2)C12CCN(C1CCCCC1c1ccc(C(F)(F)F)cc1)CC2` (single isomer, unassigned; diastereomer 3) came in with an EC50 in assay [1] of 0.129 µM.

Turning to `O=C1NCC(c2ccccc2)C12CCN(C1CCCCC1c1ccc(F)cc1)CC2` (single isomer, unassigned; diastereomer 2), the concentration giving a half-maximal response (EC50) in assay [1] is 0.048 µM.

In assay [1], `O=C1NCC(c2ccc(Cl)c(Cl)c2)C12CCN(C1CCCCC1c1ccc(F)cc1)CC2` (single isomer, unassigned; diastereomer 1) yielded an EC50 of 0.27 µM.

For the compound `O=C1NC[C@H](c2ccc(F)cc2)C12CCN([C@@H]1CCCC[C@@H]1c1ccc(F)cc1)CC2`, the EC50 in assay [1] is 0.036 µM; in assay [2] it was 39.9 µM. The compound further returned an IC50 at Nociceptin receptor above 10 µM.
